Test results taken from ChEMBL document CHEMBL3286272, “Synthesis, biological, and biophysical studies of DAG-indololactones designed as selective activators of RasGRP” (Bioorg Med Chem, 2014).
Active and inactive are the calls of the source. The rule behind the calls is not given here.

Legend:
[1] = target: Protein kinase C alpha type (Homo sapiens, UniProt P17252); assay: Displacement of [3H]PDBu from recombinant human PKC-alpha after 5 mins by scintillation counting analysis in presence of phosphatidylserine
Procedure, shortened: (§1)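 [3H]PDBu binding competition with 100 μg/ml phosphatidylserine present; PKCα and RasGRP1-C1 assayed at 37°C for stability. Values are mean ± SEM of triplicate independent experiments.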

[2] = target: T1, Protein kinase C epsilon type (Homo sapiens, UniProt Q02156); assay: Displacement of [3H]PDBu from recombinant human PKC-epsilon after 5 mins by scintillation counting analysis in presence of phosphatidylserine; procedure, shortened: as §1
T1 sequence (Q02156 whole entry): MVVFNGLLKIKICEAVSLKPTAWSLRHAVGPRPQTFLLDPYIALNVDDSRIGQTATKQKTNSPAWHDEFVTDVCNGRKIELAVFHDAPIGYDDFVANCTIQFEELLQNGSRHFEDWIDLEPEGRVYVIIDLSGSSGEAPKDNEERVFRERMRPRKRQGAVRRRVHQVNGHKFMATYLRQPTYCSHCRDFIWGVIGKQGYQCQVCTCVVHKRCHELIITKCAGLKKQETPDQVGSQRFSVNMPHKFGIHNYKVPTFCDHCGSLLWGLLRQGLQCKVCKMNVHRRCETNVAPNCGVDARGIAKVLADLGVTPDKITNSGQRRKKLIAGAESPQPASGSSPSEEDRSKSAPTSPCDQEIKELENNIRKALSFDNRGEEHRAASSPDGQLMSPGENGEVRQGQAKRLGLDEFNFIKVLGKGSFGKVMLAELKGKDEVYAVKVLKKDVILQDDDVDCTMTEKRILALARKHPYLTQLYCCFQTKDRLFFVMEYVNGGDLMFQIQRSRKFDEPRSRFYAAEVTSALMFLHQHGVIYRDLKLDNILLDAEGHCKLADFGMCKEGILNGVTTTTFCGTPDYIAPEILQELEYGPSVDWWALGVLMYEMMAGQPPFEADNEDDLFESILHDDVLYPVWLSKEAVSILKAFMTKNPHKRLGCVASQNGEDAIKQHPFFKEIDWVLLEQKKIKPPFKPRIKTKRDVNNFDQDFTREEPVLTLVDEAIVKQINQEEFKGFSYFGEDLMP

Homo sapiens = species on record: Homo sapiens; assay: Selectivity ratio of Ki for recombinant human PKC-alpha to Ki for recombinant human GFP-tagged RasGRP3
[3] = target: T2, RAS guanyl-releasing protein 1 (Homo sapiens, UniProt O95267); assay: Displacement of [3H]PDBu from recombinant RasGRP1 C1 domain (unknown origin) after 10 mins by scintillation counting analysis in presence of phosphatidylserine; procedure, shortened: as §1
T2 sequence (O95267 whole entry): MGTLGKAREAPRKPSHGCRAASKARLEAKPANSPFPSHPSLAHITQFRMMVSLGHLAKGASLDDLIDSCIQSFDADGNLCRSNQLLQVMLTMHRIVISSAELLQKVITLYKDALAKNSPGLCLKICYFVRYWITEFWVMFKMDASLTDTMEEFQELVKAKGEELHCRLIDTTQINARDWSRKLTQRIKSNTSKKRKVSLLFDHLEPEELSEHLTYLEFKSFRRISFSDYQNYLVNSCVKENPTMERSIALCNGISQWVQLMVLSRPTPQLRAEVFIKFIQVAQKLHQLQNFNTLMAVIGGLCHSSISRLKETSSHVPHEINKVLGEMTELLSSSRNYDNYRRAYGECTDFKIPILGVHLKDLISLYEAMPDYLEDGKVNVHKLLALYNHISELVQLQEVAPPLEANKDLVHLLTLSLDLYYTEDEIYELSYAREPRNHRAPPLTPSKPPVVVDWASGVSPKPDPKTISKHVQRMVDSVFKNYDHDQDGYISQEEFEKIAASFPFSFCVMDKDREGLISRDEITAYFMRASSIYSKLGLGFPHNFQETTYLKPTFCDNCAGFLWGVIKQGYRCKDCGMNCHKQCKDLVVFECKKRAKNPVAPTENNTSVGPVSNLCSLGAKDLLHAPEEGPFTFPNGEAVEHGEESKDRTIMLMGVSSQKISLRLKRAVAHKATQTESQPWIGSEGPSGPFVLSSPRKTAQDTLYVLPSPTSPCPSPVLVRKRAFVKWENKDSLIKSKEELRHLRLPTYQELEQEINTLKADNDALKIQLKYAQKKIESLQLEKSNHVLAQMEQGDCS

[4] = target: T3, Protein kinase C epsilon type (Homo sapiens) (UniProt Q02156); assay: Binding affinity to recombinant human YFP-tagged PKC-epsilon expressed in human LNCAP cells assessed as induction of protein translocation from plasma membrane to internal membrane at 10000 nM after 2 to 10 mins by confocal microscopic analysis; assay type: cell-based
T3 sequence (whole entry): T1 sequence (Q02156 whole entry)
Procedure, shortened: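 LNCaP cells were transiently transfected with human YFP-PKCε and imaged live by confocal microscopy 24 h later every 30 s for 30 min after 10 μM ligand. Membrane/cytoplasm intensity ratio from 4 μm2 regions was normalized to time 0. n = 3–6.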

[5] = Binding affinity to 9:1 DMPG/DMPC giant vesicle at 6.05 uM by fluorescence emission spectra analysis; details: in the assay text read “9:1 DMPC/DMPG” for “9:1 DMPG/DMPC”
Procedure, shortened: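 Intrinsic 1-methylindole emission of 6.05 μM compound in Tris/sucrose/KCl buffer pH 7.4 was recorded at 27°C while titrating with DMPC/DMPG giant vesicles (5–30 μL), with excitation at each compound's own wavelength. Vesicle light scattering was under 5% of the signal.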

[6] = target: T4, Ras guanyl-releasing protein 3 (Homo sapiens) (UniProt Q8IV61); assay: Activation of RasGRP3 (unknown origin) overexpressed in HEK293 cells assessed as ERK1/2 phosphorylation at 0.1 to 30 uM after 30 mins by Western blot analysis; assay type: cell-based
T4 sequence (whole entry): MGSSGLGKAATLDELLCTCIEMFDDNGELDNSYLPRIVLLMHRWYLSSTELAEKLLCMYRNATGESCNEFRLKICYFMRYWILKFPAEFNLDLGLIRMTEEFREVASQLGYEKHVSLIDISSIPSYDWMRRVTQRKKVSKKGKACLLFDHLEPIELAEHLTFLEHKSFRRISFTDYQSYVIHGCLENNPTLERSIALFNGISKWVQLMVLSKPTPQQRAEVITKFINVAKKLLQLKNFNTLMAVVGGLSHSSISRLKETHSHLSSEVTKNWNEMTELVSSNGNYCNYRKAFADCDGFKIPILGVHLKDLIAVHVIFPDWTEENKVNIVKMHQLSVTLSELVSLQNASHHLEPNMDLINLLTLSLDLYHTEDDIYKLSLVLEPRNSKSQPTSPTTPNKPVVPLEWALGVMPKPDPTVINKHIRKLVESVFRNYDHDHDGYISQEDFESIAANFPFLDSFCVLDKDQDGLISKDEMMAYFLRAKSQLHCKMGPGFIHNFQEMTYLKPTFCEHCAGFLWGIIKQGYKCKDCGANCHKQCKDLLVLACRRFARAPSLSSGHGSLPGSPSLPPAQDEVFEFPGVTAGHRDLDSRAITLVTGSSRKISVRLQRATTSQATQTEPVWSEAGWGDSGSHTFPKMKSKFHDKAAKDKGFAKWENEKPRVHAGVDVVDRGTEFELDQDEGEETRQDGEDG

Row | SMILES | Ki [1] | Ki [2] | Ratio Ki (Homo sapiens) | Ki [3] | Activity [4] | Activity [5] | Activity [6]
1 | CCCC(CCC)C(=O)OCC1(CO)C/C(=C\c2cn(C)c3ccccc23)C(=O)O1 (centres undefined) | 16.2 nM | 21.1 nM | 49 | 0.25 nM | Active | inactive | –
2 | CCCC(CCC)C(=O)OCC1(CO)C/C(=C\c2ccc3ccn(C)c3c2)C(=O)O1 (centres undefined) | 7.5 nM | 8.08 nM | 6 | 0.87 nM | Active | Active | Active
3 | CCCC(CCC)C(=O)OCC1(CO)C/C(=C\c2cccc3c2ccn3C)C(=O)O1 (centres undefined) | 17.8 nM | 14.6 nM | 11 | 1.55 nM | Active | Active | Active
4 | CCCC(CCC)C(=O)OCC1(CO)C/C(=C\c2cccc3ccn(C)c23)C(=O)O1 (centres undefined) | 12.9 nM | 11.7 nM | 10 | 0.69 nM | Active | inactive | Active
5 | CCCC(CCC)C(=O)OCC1(CO)C/C(=C\c2ccc3c(ccn3C)c2)C(=O)O1 (centres undefined) | 8.25 nM | 2.17 nM | 24 | 0.41 nM | Active | inactive | Active
